# Where a chain is given by its changes, count along the chain named. Where “and” joins values, the source holds several entries; their conditions need not be identical. Identical values can stand only once. Calls of active or inactive are those of the source. The calls are words filed in the database; no cut-off is given here.
# Tests used:
# [1] = target: T1, Vitamin D3 receptor (Homo sapiens) (UniProt P11473); experiment: Agonist activity at human full length VDR W282R mutant expressed in COS7 cells after 24 rs by luciferase reporter gene assay; assay type: cell-based; conditions: COS-7
# T1 sequence (whole entry): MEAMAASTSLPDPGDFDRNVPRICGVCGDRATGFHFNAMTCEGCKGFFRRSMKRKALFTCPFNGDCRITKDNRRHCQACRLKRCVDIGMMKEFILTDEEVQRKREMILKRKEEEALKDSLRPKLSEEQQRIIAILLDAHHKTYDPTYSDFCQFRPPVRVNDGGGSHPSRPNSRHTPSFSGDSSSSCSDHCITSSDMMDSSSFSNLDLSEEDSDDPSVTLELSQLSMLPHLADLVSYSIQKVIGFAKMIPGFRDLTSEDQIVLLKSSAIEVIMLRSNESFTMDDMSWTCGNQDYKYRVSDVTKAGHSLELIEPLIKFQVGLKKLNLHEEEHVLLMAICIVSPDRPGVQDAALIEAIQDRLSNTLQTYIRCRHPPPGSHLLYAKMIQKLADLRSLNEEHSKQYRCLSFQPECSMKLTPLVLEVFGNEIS
# Method in brief: (§1)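 COS-7 cells grown in DMEM with 5% FCS, seeded at 2 × 10^4 per well. After 24 h, lipofected with mutant full-length hVDR expression plasmid, SPPx3-TK-Luc reporter (three mouse osteopontin VDRE copies) and sea pansy luciferase internal control. Medium changed after 4 h to 5% charcoal-treated FCS. Next day, ligand or ethanol vehicle added for 24 h. Lysate firefly luciferase normalized to the internal control. Triplicate.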
# [2] = tested on: T2, Vitamin D3 receptor (Homo sapiens), P11473 [R274L]; experiment: Agonist activity at human full length VDR R274L mutant expressed in COS7 cells after 24 rs by luciferase reporter gene assay; assay type: cell-based; conditions: COS-7; method in brief: as §1
# T2 sequence (whole entry): T1 sequence (whole entry) with R274L
# [3] = tested on: T2, Vitamin D3 receptor (Homo sapiens), P11473 [R274L]; experiment: Transactivation of human full length VDR R274L mutant expressed in COS7 cells after 24 rs by luciferase reporter gene assay relative to 1,25(OH)2D3; assay type: cell-based; conditions: COS-7; method in brief: as §1
# [4] = target: T3, Vitamin D3 receptor (Rattus norvegicus) (UniProt P13053); conditions: 5 mM
# T3 sequence (whole entry): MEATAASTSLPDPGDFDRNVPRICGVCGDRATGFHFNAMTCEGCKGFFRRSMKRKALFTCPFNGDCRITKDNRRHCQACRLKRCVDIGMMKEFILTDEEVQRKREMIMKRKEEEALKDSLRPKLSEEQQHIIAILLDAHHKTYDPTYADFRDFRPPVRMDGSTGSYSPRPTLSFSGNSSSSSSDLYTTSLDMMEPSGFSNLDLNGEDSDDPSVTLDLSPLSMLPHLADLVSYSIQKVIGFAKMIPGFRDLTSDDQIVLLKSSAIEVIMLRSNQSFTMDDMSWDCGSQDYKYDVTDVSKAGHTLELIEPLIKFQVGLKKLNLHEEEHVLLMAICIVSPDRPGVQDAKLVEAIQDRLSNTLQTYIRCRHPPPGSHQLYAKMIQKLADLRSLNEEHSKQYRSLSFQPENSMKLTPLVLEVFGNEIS
# [5] = tested on: T4, Vitamin D3 receptor (Rattus norvegicus), P13053 [W282R]; conditions: 5 mM
# T4 sequence (whole entry): T3 sequence (whole entry) with W282R
# [6] = tested on: T5, Vitamin D3 receptor (Rattus norvegicus), P13053 [R270L]; conditions: 5 mM
# T5 sequence (whole entry): T3 sequence (whole entry) with R270L
Compound,Activity [1],Activity [2],further results
C=CC[C@@H]1CC[C@]2(C)[C@@H]([C@H](C)CCCC(C)(C)O)CC[C@H]2/C1=C/C=C1C[C@@H](O)C(=CCO)[C@H](O)C1,inactive,–,–
CCCC[C@@H]1CC[C@]2(C)[C@@H]([C@H](C)CCCC(C)(C)O)CC[C@H]2/C1=C/C=C1C[C@@H](O)C[C@H](O)C1,inactive,–,–
C[C@H](CCCC(C)(C)O)[C@H]1CC[C@H]2/C(=C/C=C3/C[C@@H](O)C[C@H](OCCO)C3)CCC[C@]12C,–,Active,–
CCC(O)(CC)CS[C@@H](C)C1=CC[C@H]2/C(=C/C=C3C[C@@H](O)C(=CCO)[C@H](O)C3)CCC[C@]12C,–,–,fold change (FC) [3]: 130 and 46
C=C1/C(=C\C=C2/CCC[C@]3(C)[C@@H]([C@H](C)CCCC(C)(C)O)CC[C@@H]23)C[C@@H](O)C[C@@H]1O,–,–,ΔTm [4]: 8.4 °C; ΔTm [5]: 0.1 °C; ΔTm [6]: 2.5 °C

# Now from value to compound, other results behind:
Activity [1],Activity [2],Compound,further results
inactive,–,C[C@H](CCCC(C)(C)O)[C@H]1CC[C@H]2/C(=C/C=C3C[C@@H](O)C(=CCO)[C@H](O)C3)[C@H](CCCO)CC[C@]12C,–
–,inactive,C[C@H](CCCC(C)(C)O)[C@H]1CC[C@H]2/C(=C/C=C3/C[C@@H](O)[C@@](C)(O)[C@H](OCCO)C3)CCC[C@]12C,–
–,inactive,C[C@H](CCCC(C)(C)O)[C@H]1CC[C@H]2/C(=C/C=C3/C[C@@H](O)[C@@](C)(O)[C@H](OCCCO)C3)CCC[C@]12C,–
–,Active,C[C@H](CCCC(C)(C)O)[C@H]1CC[C@H]2/C(=C/C=C3/C[C@@H](O)C[C@H](OCCCCO)C3)CCC[C@]12C,–
–,inactive,C[C@H](CCCC(C)(C)O)[C@H]1CC[C@H]2/C(=C/C=C3/C[C@@H](O)[C@@](C)(O)[C@H](OCCCCO)C3)CCC[C@]12C,–
